According to ChEMBL document CHEMBL3091463, “Cytotoxic ent-kaurane diterpenoids from Salvia cavaleriei” (J Nat Prod, 2013):

What was measured:
HL-60 = assay: Cytotoxicity against human HL60 cells after 48 hrs by MTS assay; format: functional, cell-based; settings: HL-60, 48 h
How it was run: (§1)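 Cells were kept in RPMI-1640 or DMEM with 10% FBS at 37 °C under 5% CO2 and seeded at 1 × 10^5 cells/mL, with adherent cells allowed 12 h to attach. Compounds were tested at 0.064, 0.32, 1.6, 8 and 40 μM, in triplicate, for 48 h at 37 °C. Cisplatin and paclitaxel were the positive controls. MTS was then added for 4 h and absorbance read at […]. IC50 was calculated by the Reed and Muench method.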

SW480 = assay: Cytotoxicity against human SW480 cells after 48 hrs by MTS assay; format: functional, cell-based; settings: SW480, 48 h; how it was run: as §1
MCF7 = assay: Cytotoxicity against human MCF7 cells after 48 hrs by MTS assay; format: functional, cell-based; settings: MCF7, 48 h; how it was run: as §1
SMMC-7721 = assay: Cytotoxicity against human SMMC7721 cells after 48 hrs by MTS assay; format: functional, cell-based; settings: SMMC-7721, 48 h; how it was run: as §1
[1] = Cytotoxicity against human BEAS2B cells after 48 hrs by MTS assay; format: cell-based; settings: BEAS-2B
A549 = assay: Cytotoxicity against human A549 cells after 48 hrs by MTS assay; format: functional, cell-based; settings: A549, 48 h; how it was run: as §1

Compound | IC50 (HL-60) [nM] | IC50 (SW480) [nM] | IC50 (MCF7) [nM] | IC50 (SMMC-7721) [nM] | IC50 [1] [nM] | IC50 (A549) [nM]
C=C1C(=O)[C@@]23[C@H](O)C[C@@H]4C(C)(C)C(=O)CC[C@@]4(C)[C@@H]2C(=O)C[C@@H]1[C@H]3O | 3300 | 2200 | 3100 | 4900 | 3100 | 6400
C=C1C(=O)[C@@]23[C@H](O)C[C@@H]4[C@@](C)(COC(C)=O)CCC[C@@]4(C)[C@@H]2C(=O)C[C@@H]1[C@H]3O | 710 | 1700 | 1800 | 960 | 870 | 940
COC[C@@H]1C(=O)[C@@]23[C@H](O)C[C@@H]4[C@@](C)(COC(C)=O)CCC[C@@]4(C)[C@@H]2C(=O)C[C@@H]1[C@H]3O | > 10000 | 6700 | > 10000 | > 10000 | > 10000 | > 10000
COC[C@H]1C(=O)[C@@]23[C@H](O)C[C@@H]4C(C)(C)[C@@H](OC(C)=O)CC[C@@]4(C)[C@@H]2C(=O)C[C@@H]1[C@H]3O | 3700 | 2000 | 2500 | 4000 | 2500 | 2900
C=C1C(=O)[C@@]23[C@H](O)C[C@@H]4C(C)(C)[C@@H](OC(C)=O)CC[C@@]4(C)[C@@H]2[C@H](O)C[C@@H]1[C@H]3O | 2500 | 1400 | 3400 | 1100 | 2800 | 3500
C=C1C(=O)[C@@]23[C@H](O)C[C@@H]4C(C)(C)[C@@H](O)CC[C@@]4(C)[C@@H]2C(=O)C[C@@H]1[C@H]3O | > 10000 | 7600 | > 10000 | > 10000 | > 10000 | > 10000
C=C1C(=O)[C@@]23[C@H](O)C[C@@H]4C(C)(C)[C@@H](OC(C)=O)CC[C@@]4(C)[C@@H]2C(=O)C[C@@H]1[C@H]3O | 2800 | 1600 | 2500 | 3000 | 2000 | 2700
CC(=O)O[C@H]1C(=O)[C@@]2(C)[C@H]([C@H](OC(=O)c3ccccc3)[C@]3(O)C[C@H](OC(=O)[C@H](O)[C@@H](NC(=O)c4ccccc4)c4ccccc4)C(C)=C1C3(C)C)[C@]1(OC(C)=O)CO[C@@H]1C[C@@H]2O [PACLITAXEL] | < 8 | < 8 | < 8 | < 8 | 580 | < 8
COC[C@H]1C(=O)[C@@]23[C@H](O)C[C@@H]4[C@@](C)(COC(C)=O)CCC[C@@]4(C)[C@@H]2C(=O)C[C@@H]1[C@H]3O | 2800 | 2600 | 2000 | 3500 | 3000 | 3000
C=C1C(=O)[C@@]23[C@H](O)C[C@@H]4C(C)(C)[C@@H](OC(C)=O)CC[C@@]4(C)[C@@H]2[C@@H]2O[C@@H]2[C@@H]1[C@H]3O | 650 | 1800 | 3000 | 1300 | 730 | 1100
C=C1C(=O)[C@@]23[C@H](O)C[C@@H]4C(C)(C)C(=O)CC[C@@]4(C)[C@@H]2[C@H](O)C[C@@H]1[C@H]3O | > 10000 | 8100 | > 10000 | > 10000 | > 10000 | > 10000
C=C1C(=O)[C@@]23[C@H](O)C[C@@H]4C(C)(C)[C@@H](OC(C)=O)CC[C@@]4(C)[C@@H]2[C@@H](O)C[C@@H]1[C@H]3O | 9700 | 5500 | > 10000 | 3800 | > 10000 | > 10000
CCOC[C@H]1C(=O)[C@@]23[C@H](O)C[C@@H]4C(C)(C)[C@@H](OC(C)=O)CC[C@@]4(C)[C@@H]2C(=O)C[C@@H]1[C@H]3O | 3300 | 3000 | 3100 | 3500 | 2800 | 3500
COC[C@@H]1C(=O)[C@@]23[C@H](O)C[C@@H]4C(C)(C)C(=O)CC[C@@]4(C)[C@@H]2C(=O)C[C@@H]1[C@H]3O | > 10000 | > 10000 | > 10000 | > 10000 | > 10000 | > 10000
CCOC[C@@H]1C(=O)[C@@]23[C@H](O)C[C@@H]4C(C)(C)[C@@H](OC(C)=O)CC[C@@]4(C)[C@@H]2C(=O)C[C@@H]1[C@H]3O | > 10000 | > 10000 | > 10000 | > 10000 | > 10000 | > 10000
C=C1C(=O)[C@@]23[C@H](O)C[C@@H]4C(C)(C)[C@@H](OC(C)=O)CC[C@@]4(C)[C@@H]2C=C[C@@H]1[C@H]3O | 2100 | 2800 | 1700 | 2800 | 880 | 3100
